ChEMBL document CHEMBL3621052, “Small cyclic agonists of iron regulatory hormone hepcidin” (Bioorg Med Chem Lett, 2015)
Activity calls are given as the source filed them. The rule behind the calls is not given here. Starred links: 1 amine or outer side, 2 acyl side, 3 side chain; linkers in the order of their positions; H or OH if unused. Positions of bridges follow the written chain, without caps; N, C: chain ends. Non-standard residues stand in square brackets, D forms with d. Residues, ends and D or L forms follow the SMILES beside them. ξ: configuration not given here. *: point of attachment. CH2CONHCH2CH2NHCOCH2 = O=C(C[*:1])NCCNC(=O)C[*:2]; Propanoyl(3,3-Ph2) = O=C(CC(c1ccccc1)c1ccccc1)*; Pyridine(2,6-diCH2) = c1cc(C[*:1])nc(C[*:2])c1; X2 = O=C(CC(c1ccccc1)(c1ccccc1)c1ccccc1)*; dDip = N[C@@H](C(=O)O)C(c1ccccc1)c1ccccc1; X5 = c1cc(Cc2cccc(C[*:2])c2)cc(C[*:1])c1; Dip = N[C@H](C(=O)O)C(c1ccccc1)c1ccccc1; X7 = c1cc(Oc2ccc(C[*:2])cc2)ccc1C[*:1]; TBMB = c1c(C[*:1])cc(C[*:3])cc1C[*:2]; mXylylene = c1cc(C[*:1])cc(C[*:2])c1; oXylylene = c1ccc(C[*:2])c(C[*:1])c1; NH(CH2CH2O)2CH2CH2NH2 = NCCOCCOCCN*; X6 = c1cc(C[*:1])c2c(C[*:2])cccc2c1; pXylylene = c1cc(C[*:2])ccc1C[*:1]; Palmitoyl = CCCCCCCCCCCCCCCC(=O)*; X4 = c1cc(CSCCN[*:2])cc(C[*:1])c1; X3 = O=S(=O)(CC[*:1])CC[*:2]; ξF = NC(Cc1ccccc1)C(=O)O; Mpa = O=C(O)CCS

biological target: T1, Ferroportin (Homo sapiens, UniProt Q9NP59); test: Agonist activity at GFP-fused human FPN transfected in HEK293 cells assessed as protein degradation after 24 hrs by flow cytometric analysis; type: cell-based
T1 sequence (Q9NP59 whole entry): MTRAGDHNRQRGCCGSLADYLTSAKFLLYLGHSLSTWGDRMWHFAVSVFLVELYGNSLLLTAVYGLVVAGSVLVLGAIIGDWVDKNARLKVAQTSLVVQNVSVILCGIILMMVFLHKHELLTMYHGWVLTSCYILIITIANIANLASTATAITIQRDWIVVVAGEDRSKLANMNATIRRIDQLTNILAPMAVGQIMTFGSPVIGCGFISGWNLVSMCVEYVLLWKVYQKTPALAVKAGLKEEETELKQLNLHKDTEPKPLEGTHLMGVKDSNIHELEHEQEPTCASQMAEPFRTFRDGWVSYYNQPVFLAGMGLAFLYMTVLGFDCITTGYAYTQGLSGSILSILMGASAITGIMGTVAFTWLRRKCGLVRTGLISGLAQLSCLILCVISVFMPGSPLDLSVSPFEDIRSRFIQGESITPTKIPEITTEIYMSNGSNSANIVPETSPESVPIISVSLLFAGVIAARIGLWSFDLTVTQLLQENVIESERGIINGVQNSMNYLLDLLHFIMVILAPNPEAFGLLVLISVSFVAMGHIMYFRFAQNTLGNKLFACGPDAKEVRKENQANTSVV
Method in brief: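 HEK293:TREX-Fpn-GFP cells (human ferroportin-GFP, doxycycline-inducible) plated on poly-D-lysine with 20 μM FAC, induced with 500 ng/mL doxycycline for 24 h, washed, then peptide-treated 24 h. Green fluorescence read by flow cytometry at 1 × 10^6 cells/mL, gated against uninduced cells. Activity expressed as fraction of hep25: 1 − [(Fx − Fhep25)/(Funtreated − Fhep25)]. 3–6 independent repeats.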

EC50 [nM] | SMILES
272 | CC(=O)N[C@H]1CSCc2cccc(c2)CSC[C@@H](C(N)=O)NC(=O)[C@H](Cc2ccccc2)NC(=O)[C@H](CCCNC(=N)N)NC(=O)[C@H](CS)NC(=O)[C@H](CCCNC(=N)N)NC(=O)[C@@H]2CCCN2C(=O)[C@H](Cc2ccccc2)NC1=O (Ac-CFPRCRFC-NH2; linker 1-8 via mXylylene)
> 600 | CC(=O)N[C@H]1CSCc2cccc(n2)CSC[C@@H](C(N)=O)NC(=O)[C@H](Cc2ccccc2)NC(=O)[C@H](CCCNC(=N)N)NC(=O)[C@H](CS)NC(=O)[C@H](CCCNC(=N)N)NC(=O)[C@@H]2CCCN2C(=O)[C@H](Cc2ccccc2)NC1=O (Ac-CFPRCRFC-NH2; linker 1-8 via Pyridine(2,6-diCH2))
75.1 | C[C@@H](O)[C@H](NC(=O)CNCC(=O)O)C(=O)N[C@H]1CSCc2cccc(c2)CSC[C@@H](C(N)=O)NC(=O)[C@H](Cc2ccccc2)NC(=O)[C@H](CCCNC(=N)N)NC(=O)[C@H](CS)NC(=O)[C@H](CCCNC(=N)N)NC(=O)[C@@H]2CCCN2C(=O)[C@H](C(c2ccccc2)c2ccccc2)NC1=O
586 | CC(=O)N[C@H]1CSCc2ccc(cc2)CSC[C@@H](C(N)=O)NC(=O)[C@H](Cc2ccccc2)NC(=O)[C@H](CCCNC(=N)N)NC(=O)[C@H](CS)NC(=O)[C@H](CCCNC(=N)N)NC(=O)[C@@H]2CCCN2C(=O)[C@H](Cc2ccccc2)NC1=O (Ac-CFPRCRFC-NH2; linker 1-8 via pXylylene)
54.3 | CC(=O)N[C@H]1CSCc2cccc(c2)CSC[C@@H](C(N)=O)NC(=O)[C@H](Cc2ccccc2)NC(=O)[C@H](CCCNC(=N)N)NC(=O)[C@H](CS)NC(=O)[C@H](CCCNC(=N)N)NC(=O)[C@@H]2CCCN2C(=O)[C@H](C(c2ccccc2)c2ccccc2)NC1=O (Ac-C[Dip]PRCRFC-NH2; linker 1-8 via mXylylene)
> 600 | CC(=O)N[C@H]1CSCc2cccc3cccc(c23)CSC[C@@H](C(N)=O)NC(=O)[C@H](Cc2ccccc2)NC(=O)[C@H](CCCNC(=N)N)NC(=O)[C@H](CS)NC(=O)[C@H](CCCNC(=N)N)NC(=O)[C@@H]2CCCN2C(=O)[C@H](Cc2ccccc2)NC1=O (Ac-CFPRCRFC-NH2; linker 1-8 via X6)
599 | CC(=O)N[C@H]1CSCc2ccccc2CSC[C@@H](C(N)=O)NC(=O)[C@H](Cc2ccccc2)NC(=O)[C@H](CCCNC(=N)N)NC(=O)[C@H](CS)NC(=O)[C@H](CCCNC(=N)N)NC(=O)[C@@H]2CCCN2C(=O)[C@H](Cc2ccccc2)NC1=O (Ac-CFPRCRFC-NH2; linker 1-8 via oXylylene)
532 | C[C@@H](O)[C@H](NC(=O)CNCC(=O)O)C(=O)N[C@H]1CSCc2cccc(c2)CSC[C@@H](C(N)=O)NC(=O)[C@H](Cc2ccccc2)NC(=O)[C@H](CCCNC(=N)N)NC(=O)[C@H](CS)NC(=O)[C@H](CCCNC(=N)N)NC(=O)[C@@H]2CCCN2C(=O)[C@H](Cc2ccccc2)NC1=O

The next lines start with the compound.

SMILES | EC50 [nM]
CCCCCCCCCCCCCCCC(=O)N[C@H]1CSCc2cccc(c2)CSC[C@@H](C(N)=O)NC(=O)[C@H](Cc2ccccc2)NC(=O)[C@H](CCCNC(=N)N)NC(=O)[C@H](CS)NC(=O)[C@H](CCCNC(=N)N)NC(=O)[C@@H]2CCCN2C(=O)[C@H](C(c2ccccc2)c2ccccc2)NC1=O (Palmitoyl-C[Dip]PRCRFC-NH2; linker 1-8 via mXylylene) | > 600
CC(=O)N[C@H]1CSCC(=O)NCCNC(=O)CSC[C@@H](C(N)=O)NC(=O)[C@H](Cc2ccccc2)NC(=O)[C@H](CCCNC(=N)N)NC(=O)[C@H](CS)NC(=O)[C@H](CCCNC(=N)N)NC(=O)[C@@H]2CCCN2C(=O)[C@H](Cc2ccccc2)NC1=O (Ac-CFPRCRFC-NH2; linker 1-8 via CH2CONHCH2CH2NHCOCH2) | > 600
CC(=O)N[C@H]1CSCc2cc3cc(c2)CSC[C@H](NC(=O)C(Cc2ccccc2)NC(=O)[C@H](CCCNC(=N)N)NC(=O)[C@H](CS)NC(=O)[C@H](CCCNC(=N)N)NC(=O)[C@@H]2CCCN2C(=O)[C@H](Cc2ccccc2)NC1=O)C(=O)N[C@@H](Cc1ccccc1)C(=O)N1CCC[C@H]1C(=O)N[C@@H](CCCNC(=N)N)C(=O)N[C@@H](CS)C(=O)N[C@@H](CCCNC(=N)N)C(=O)N[C@@H](Cc1ccccc1)C(=O)N[C@H](C(N)=O)CSC3 (some centres undefined) (Ac-CFPRCR[ξF]CFPRCRFC-NH2; linker 1-8-15 via TBMB) | > 600
CCCCCCCCCCCCCCCC(=O)N[C@H](C(=O)N[C@H]1CSCc2cccc(c2)CSCCNC(=O)[C@H](Cc2ccccc2)NC(=O)[C@H](CCCNC(=N)N)NC(=O)[C@H](CS)NC(=O)[C@H](CCCNC(=N)N)NC1=O)C(c1ccccc1)c1ccccc1 (Palmitoyl-[Dip]CRCRF; linker 2-C via X4) | > 600
CCCCCCCCCCCCCCCC(=O)N[C@H]1CSCc2cccc(c2)CSCCNC(=O)[C@H](Cc2ccccc2)NC(=O)[C@H](CCCNC(=N)N)NC(=O)[C@H](CS)NC(=O)[C@H](CCCNC(=N)N)NC(=O)[C@@H]2CCCN2C(=O)[C@H](C(c2ccccc2)c2ccccc2)NC1=O (Palmitoyl-C[Dip]PRCRF; linker 1-C via X4) | 369
CC(=O)N[C@H]1CSCCS(=O)(=O)CCSC[C@@H](C(N)=O)NC(=O)[C@H](Cc2ccccc2)NC(=O)[C@H](CCCNC(=N)N)NC(=O)[C@H](CS)NC(=O)[C@H](CCCNC(=N)N)NC(=O)[C@@H]2CCCN2C(=O)[C@H](Cc2ccccc2)NC1=O (Ac-CFPRCRFC-NH2; linker 1-8 via X3) | > 600
N=C(N)NCCC[C@@H]1NC(=O)[C@@H](NC(=O)CC(c2ccccc2)(c2ccccc2)c2ccccc2)CSCc2cccc(c2)CSC[C@@H](C(N)=O)NC(=O)[C@H](Cc2ccccc2)NC(=O)[C@H](CCCNC(=N)N)NC(=O)[C@H](CS)NC1=O (X2-CRCRFC-NH2; linker 1-6 via mXylylene) | 113
CC(=O)N[C@H]1CSCc2ccc(cc2)Oc2ccc(cc2)CSC[C@@H](C(N)=O)NC(=O)[C@H](Cc2ccccc2)NC(=O)[C@H](CCCNC(=N)N)NC(=O)[C@H](CS)NC(=O)[C@H](CCCNC(=N)N)NC(=O)[C@@H]2CCCN2C(=O)[C@H](Cc2ccccc2)NC1=O (Ac-CFPRCRFC-NH2; linker 1-8 via X7) | 477
CC(=O)N[C@H]1CSCc2cccc(c2)CSC[C@@H](C(=O)NCCOCCOCCN)NC(=O)[C@H](Cc2ccccc2)NC(=O)[C@H](CCCNC(=N)N)NC(=O)[C@H](CS)NC(=O)[C@H](CCCNC(=N)N)NC(=O)[C@@H]2CCCN2C(=O)[C@H](C(c2ccccc2)c2ccccc2)NC1=O (Ac-C[Dip]PRCRFC-{NH(CH2CH2O)2CH2CH2NH2}; linker 1-8 via mXylylene) | 165
CC(=O)N[C@H]1CSCc2cccc(c2)Cc2cccc(c2)CSC[C@@H](C(N)=O)NC(=O)[C@H](Cc2ccccc2)NC(=O)[C@H](CCCNC(=N)N)NC(=O)[C@H](CS)NC(=O)[C@H](CCCNC(=N)N)NC(=O)[C@@H]2CCCN2C(=O)[C@H](Cc2ccccc2)NC1=O (Ac-CFPRCRFC-NH2; linker 1-8 via X5) | 517
N=C(N)NCCC[C@@H]1NC(=O)[C@H](CS)NC(=O)[C@H](CCCNC(=N)N)NC(=O)[C@H](NC(=O)CC(c2ccccc2)c2ccccc2)CSCc2cccc(c2)CSCCNC(=O)[C@H](Cc2ccccc2)NC1=O | 269
CCCCCCCCCCCCCCCC(=O)N[C@@H](C(=O)N[C@H]1CSCc2cccc(c2)CSCCNC(=O)[C@H](Cc2ccccc2)NC(=O)[C@H](CCCNC(=N)N)NC(=O)[C@H](CS)NC(=O)[C@H](CCCNC(=N)N)NC1=O)C(c1ccccc1)c1ccccc1 (Palmitoyl-[dDip]CRCRF; linker 2-C via X4) | 458
N=C(N)NCCC[C@@H]1NC(=O)[C@H](CS)NC(=O)[C@H](CCCNC(=N)N)NC(=O)[C@H](NC(=O)CC(c2ccccc2)c2ccccc2)CSCc2cccc(c2)CSC[C@@H](C(N)=O)NC(=O)[C@H](Cc2ccccc2)NC1=O ({Propanoyl(3,3-Ph2)}-[dC]RCRFC-NH2; linker 1-6 via mXylylene) | 335
N=C(N)NCCC[C@@H]1NC(=O)[C@H](CS)NC(=O)[C@H](CCCNC(=N)N)NC(=O)[C@@H]2CCCN2C(=O)[C@H](C(c2ccccc2)c2ccccc2)NC(=O)CCSCc2cccc(c2)CSC[C@@H](C(=O)NCCOCCOCCN)NC(=O)[C@H](Cc2ccccc2)NC1=O ([Mpa][Dip]PRCRFC-{NH(CH2CH2O)2CH2CH2NH2}; linker 1-8 via mXylylene) | 92.3

test system: Plasma; test: Metabolic stability in mouse plasma at 25 uM by LC/MS analysis; type: ADME, cell-free
Method in brief: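 Peptide from 10 mM DMSO stock added to fresh mouse plasma (final 25 μM), incubated at 37 °C. Samples (10 μL) taken at time-points and diluted into DMSO/ACN 1:1 with 0.1% TFA. Centrifuged 13000 rpm, 10 min. Supernatant analysed by triple-quadrupole LC/MS with NM4A-Me peptide as internal standard.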

SMILES | Stability
CCCCCCCCCCCCCCCCNC(=O)CN(CC(N)=O)C(=O)CCCCCNC(=O)C[C@H](Cc1ccccc1)NC(=O)[C@H](CCCNC(=N)N)NC(=O)[C@H](CS)NC(=O)[C@H](CCCNC(=N)N)NC(=O)C[C@@H]1CCCN1C(=O)[C@@H](NC(=O)[C@H](Cc1c[nH]cn1)NC(=O)[C@@H](NC(=O)CNCC(=O)O)[C@@H](C)O)C(c1ccccc1)c1ccccc1 | Stable

test system: Mus musculus; test: Decrease in serum iron level in C57BL/6 mouse at 100 nmol, sc after 24 hrs by colorimetric analysis; type: functional, organism-based
Method in brief: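 C57BL/6 mice on NIH 31 diet (iron 336 mg/kg). Single subcutaneous injection of 50, 100 or 200 nmoles peptide in 100 μL PBS; controls received PBS alone. Killed at 24 h, serum from cardiac blood. Serum iron by colorimetric assay (microplate, 50 μL serum). Percent decrease versus mean of PBS-injected mice.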

SMILES | Activity
CCCCCCCCCCCCCCCCNC(=O)CN(CC(N)=O)C(=O)CCCCCNC(=O)C[C@H](Cc1ccccc1)NC(=O)[C@H](CCCNC(=N)N)NC(=O)[C@H](CS)NC(=O)[C@H](CCCNC(=N)N)NC(=O)C[C@@H]1CCCN1C(=O)[C@@H](NC(=O)[C@H](Cc1c[nH]cn1)NC(=O)[C@@H](NC(=O)CNCC(=O)O)[C@@H](C)O)C(c1ccccc1)c1ccccc1 | Active
